This passage reports IC50, Ki and Activity results from ChEMBL document CHEMBL1136312, “Nortropinyl-arylsulfonylureas as novel, reversible inhibitors of human steroid sulfatase” (Bioorg Med Chem Lett, 2003).

A value given as a limit tells only on which side of the number the result lay.

In experiment [1] the target is T1, Steryl-sulfatase (Homo sapiens, UniProt P08842).
T1 sequence (P08842 whole entry): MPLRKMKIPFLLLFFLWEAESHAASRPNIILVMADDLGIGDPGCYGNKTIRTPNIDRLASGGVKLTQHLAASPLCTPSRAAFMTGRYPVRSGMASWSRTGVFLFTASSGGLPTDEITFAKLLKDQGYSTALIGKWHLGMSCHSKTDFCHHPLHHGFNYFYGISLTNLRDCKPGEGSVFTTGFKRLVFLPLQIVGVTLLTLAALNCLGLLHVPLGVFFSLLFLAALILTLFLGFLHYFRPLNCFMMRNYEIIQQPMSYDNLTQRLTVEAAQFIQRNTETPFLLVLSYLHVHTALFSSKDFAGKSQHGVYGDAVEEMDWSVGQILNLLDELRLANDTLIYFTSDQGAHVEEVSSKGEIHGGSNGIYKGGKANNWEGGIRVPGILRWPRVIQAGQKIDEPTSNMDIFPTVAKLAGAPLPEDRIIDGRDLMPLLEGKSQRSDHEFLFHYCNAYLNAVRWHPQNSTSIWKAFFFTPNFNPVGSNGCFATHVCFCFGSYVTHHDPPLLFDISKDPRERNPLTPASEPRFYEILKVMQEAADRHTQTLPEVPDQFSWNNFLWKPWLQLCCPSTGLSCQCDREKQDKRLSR
Briefly: Inhibitory activity against purified human Steroid sulfatase. In a few lines: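 Homogeneous human STS, purified from recombinant CHO cells, cleaves 4-methylumbelliferyl sulfate (4-MUS). The reaction is followed in a discontinuous fluorimetric assay with and without inhibitor, using a 1 h incubation in the standard format. The IC50 is taken from the inhibition data.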

For experiment [2], the target named is T1, Steryl-sulfatase. Briefly: Inhibitory activity against Steroid sulfatase expressed in CHO cells. In kind it is cell-based. In a few lines:
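Intact CHO cells over-expressing recombinant human STS are given 4-MUS as substrate, using the assay variant for reversible inhibitors. STS activity is measured in the presence of inhibitor, and the IC50 is derived.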

The target of experiment [3] is T1, Steryl-sulfatase. Briefly: Inhibitory constant against purified human Steroid sulfatase. In a few lines:
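Kinetic study with purified recombinant human STS and 4-MUS substrate in the discontinuous fluorimetric assay. Substrate turnover rates are measured at various inhibitor concentrations and replotted as Hanes diagrams. Kapp/Vapp ratios are plotted against inhibitor concentration, and Ki is read from the abscissa intercept. Pre-incubation and dextran-activated charcoal treatment were used to test reversibility.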

For another experiment, the system named is MCF7. Briefly: Growth stimulation of estrogen receptor positive MCF-7 human breast cancer cells with compound up to 10 uM; not estrogenic. In kind it is functional, cell-based.

What is called IC50 is the concentration that gives 50% inhibition. A low value points to higher potency. On to `Cc1ccc(S(=O)(=O)NC(=O)N2[C@@H]3CC[C@H]2C[C@@H](OC(=O)Cc2ccccc2)C3)cc1`, for which the IC50 on Steryl-sulfatase [1] is 16.6 µM; against Steryl-sulfatase [2], 37.1 µM.
Usually Ki stands for a measure of affinity in units of concentration, obtained from inhibition or displacement. `C[C@]12CC[C@@H]3c4ccc(OS(N)(=O)=O)cc4CC[C@H]3[C@@H]1CCC2=O` [EMATE] had a Ki at Steryl-sulfatase [3] of 0.67 µM. The same compound registered an IC50 on Steryl-sulfatase [2] of 0.03 µM.
On to `O=C(Cc1ccccc1)OC1CCN(C(=O)NS(=O)(=O)c2ccc(Cl)cc2)CC1`, for which the IC50 against Steryl-sulfatase [1] was more than 100 µM; on Steryl-sulfatase [2] it was more than 30 µM.
For `N#CC1(OC(=O)Cc2ccccc2)CCN(C(=O)NS(=O)(=O)c2ccc(Cl)cc2)CC1`, in that order: 13 µM and 24.5 µM.
On Steryl-sulfatase [3], `O=C(Cc1ccccc1)O[C@H]1C[C@H]2CC[C@@H](C1)N2C(=O)NS(=O)(=O)c1ccc(Br)cc1` registered a Ki of 1.85 µM. On Steryl-sulfatase [2], this compound registered a half-maximal inhibitory concentration (IC50) of 6.15 µM.
For `O=C(Cc1ccccc1)O[C@H]1C[C@H]2CC[C@@H](C1)N2C(=O)NC(=O)c1ccc(Cl)cc1`, in that order: 5.8 µM and 10.4 µM.
Take `O=C(Cc1ccccc1)O[C@H]1C[C@H]2CC[C@@H](C1)N2C(=O)CS(=O)(=O)c1ccc(Cl)cc1`: the IC50 against Steryl-sulfatase [1] was found to be 6.2 µM; against Steryl-sulfatase [2] it was 4.32 µM.
For `O=C(Cc1ccccc1)O[C@H]1C[C@H]2CC[C@@H](C1)N2C(=O)NS(=O)(=O)c1ccc(F)cc1`, in that order: 50 µM and 39.2 µM.
With `O=C(NN1[C@@H]2CC[C@H]1C[C@@H](OC(=O)Cc1ccccc1)C2)NS(=O)(=O)c1ccc(Cl)cc1`, the Activity entry in the experiment on MCF7 is “not estrogenic”. This compound also showed an inhibitory constant (Ki) at Steryl-sulfatase [3] of 0.89 µM. The IC50 against Steryl-sulfatase [2] came to 3.84 µM.
`O=C(Cc1ccccc1)O[C@H]1C[C@H]2CC[C@@H](C1)N2C(=O)NS(=O)(=O)c1cc(C(F)(F)F)cc(C(F)(F)F)c1` came in with an inhibitory constant (Ki) at Steryl-sulfatase [3] of 0.076 µM. Besides, the IC50 worked out at 0.084 µM against Steryl-sulfatase [1] and 1.89 µM on Steryl-sulfatase [2].
Turning to `O=C(Cc1ccccc1)O[C@H]1C[C@H]2CC[C@@H](C1)N2C(=O)NS(=O)(=O)c1ccccc1`, the values for the 50% inhibitory concentration (IC50) at Steryl-sulfatase [1] and against Steryl-sulfatase [2] were more than 100 µM and more than 30 µM, respectively.
With `O=C(Cc1ccccc1)O[C@H]1C[C@H]2CC[C@@H](C1)N2C(=O)NS(=O)(=O)c1ccc(Cl)cc1`, on Steryl-sulfatase [3], the inhibition constant Ki was found to be 2.4 µM. Further, on Steryl-sulfatase [2], the IC50 turned out to be 6.72 µM.
On to `O=C(Cc1ccccc1)O[C@H]1C[C@H]2CC[C@@H](C1)N2C(=O)NS(=O)(=O)c1ccc(C(F)(F)F)cc1`, for which the Ki on Steryl-sulfatase [3] was found to be 0.53 µM. The compound further showed an IC50 against Steryl-sulfatase [2] of 7.47 µM.
